Screens: PubChem BioAssay, several laboratories
Rows were chosen to be rich in hits. Some 2.5% of all compounds tested hit in one or more screens of this group.
NadD inh = inhibitors of S. aureus NadD, primary screen, biochemical, colorimetric, uHTS | Nicotinate-nucleotide adenylyltransferase NadD (Staphylococcus aureus N315) | purified NadD enzyme, colorimetric absorbance read-out | inhibition, % at 20 µM | hit rate 0.78% among 360,000 | AID 602399, 2012; in the data active = inhibition above about 26%
GRK2 inh = compounds blocking aptamer binding on GRK2 – biochemical, human GRK2, bead flow cytometry, HTS, primary screen; inhibition of aptamer binding, % at 10 µM; FAM-aptamer displacement from GRK2; Beta-adrenergic receptor kinase 1 (Homo sapiens), P25098; hit rate 0.59% among 330,000;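 active = inhibition of aptamer binding above 40%, roughly 3 SD of noise, on plates passing a quality check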;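 note: median bead fluorescence of bound FAM aptamer so fluorescent compounds give negative values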
SENP1 inh = human SENP1 catalytic domain inhibitors, primary screen, biochemical, FRET, uHTS; Sentrin-specific protease 1 (Homo sapiens), Q9P0U3; recombinant SENP1 catalytic domain, CyPet-SUMO1-YPet FRET cleavage; inhibition, % at 10 µM; hit rate 0.21% among 360,000;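 active = inhibition at least 30% at 10 µM, raw YFP signal under a set limit, fluorescence ratio 0.5 to 1.5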;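 note: 0% = enzyme with DMSO and 100% = no enzyme wells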
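Assay system – human recombinant His6-tagged SENP1 catalytic domain enzyme · Input – SENP1 enzyme, 20 pM final · Buffer or medium – Tris pH 8 buffer plus EDTA, NaCl, BME, BSA, NP40, catalase · Schedule – 50 min reaction at room temperature · Technique – FRET read of cyan and yellow fluorescence · Control set – no-enzyme wells low, DMSO-plus-enzyme wells high control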
B2AR ag = beta2AR agonists driving receptor internalization, primary screen, cell-based, FAP fluorogen, flow cytometry; response, % (test concentration not listed); Am2.2-beta2AR cells; hit rate 0.43% among 340,000; Beta-2 adrenergic receptor (Homo sapiens), P07550;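 active = response above a set limit, near 3 SD of response in nonfluorescent compounds, cut at about 42% in these data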
ABHD5 PLIN5 PPI = ABHD5-PLIN5 interaction inhibitors, primary screen, cell lysate, split luciferase complementation, luminescence; Perilipin-5 (Homo sapiens) + 1-acylglycerol-3-phosphate O-acyltransferase ABHD5 (Homo …; Split G. princeps luciferase complementation, 4 h; inhibition, % at 4 µM; hit rate 0.78% among 360,000; AID 602281, 2012;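 active = inhibition above the mean inhibition across every tested compound plus 3 SD, cut at about 22% in these data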;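 note: 0% = DMSO only wells and the 100% control is not disclosed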
Target sequence (Q00G26 whole entry, looked up): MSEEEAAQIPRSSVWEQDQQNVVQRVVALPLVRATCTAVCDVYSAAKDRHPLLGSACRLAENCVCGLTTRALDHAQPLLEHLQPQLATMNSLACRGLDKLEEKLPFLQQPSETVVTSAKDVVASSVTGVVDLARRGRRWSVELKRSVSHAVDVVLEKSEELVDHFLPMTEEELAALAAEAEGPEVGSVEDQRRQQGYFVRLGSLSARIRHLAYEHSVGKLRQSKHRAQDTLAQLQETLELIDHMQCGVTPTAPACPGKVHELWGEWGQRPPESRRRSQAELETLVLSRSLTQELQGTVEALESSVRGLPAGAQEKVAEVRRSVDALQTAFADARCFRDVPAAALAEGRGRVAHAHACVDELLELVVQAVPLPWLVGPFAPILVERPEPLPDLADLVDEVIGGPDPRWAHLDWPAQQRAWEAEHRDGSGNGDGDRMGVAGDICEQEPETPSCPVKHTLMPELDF
Target sequence (Q8WTS1 whole entry, looked up): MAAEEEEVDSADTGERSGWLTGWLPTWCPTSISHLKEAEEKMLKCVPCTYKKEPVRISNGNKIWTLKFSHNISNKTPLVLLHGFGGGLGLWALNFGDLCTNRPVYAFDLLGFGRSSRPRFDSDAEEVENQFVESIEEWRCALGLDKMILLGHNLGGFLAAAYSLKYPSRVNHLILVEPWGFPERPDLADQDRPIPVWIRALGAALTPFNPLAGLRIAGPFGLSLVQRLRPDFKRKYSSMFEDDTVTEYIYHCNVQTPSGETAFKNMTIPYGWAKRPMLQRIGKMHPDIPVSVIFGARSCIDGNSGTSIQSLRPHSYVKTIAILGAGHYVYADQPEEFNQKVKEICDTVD
* = called active by the depositor; i = inactive; / = no result shown.

SMILES	NadD inh	GRK2 inh	SENP1 inh	B2AR ag	ABHD5 PLIN5 PPI
O=C(COc1coc(CN2CCN(c3ccc(F)cc3)CC2)cc1=O)Nc1ccccc1	-2	0	3	-10	5
COc1cc(/C=C2\C(=N)N3N=C(C)SC3=NC2=O)cc(Cl)c1OCCOc1ccc(NC(C)=O)cc1	5	0	-9	4	-1
CCOC(=O)N1CCC(NC(=S)Nc2ccc3nc(N4CCN(CC)CC4)cc(C)c3c2)CC1	-11	0	-8	50*	11
COCCN1C(=O)COc2ccccc2C1C(=O)NC(C)(C)C (centres undefined)	5	/	1	/	-1
NC(N)=N/N=C/c1ccc(OCc2ccc(Cl)cc2)cc1	6	0	-1	58*	2
CCCCCC(=O)Nc1cccc(C2=NOC3(C2)C[C@@H](C(N)=O)N(C(=O)Cc2ccc([N+](=O)[O-])cc2)C3)c1 (some centres undefined)	9	4	2	-7	0
c1ccc(SSc2ccccn2)nc1	5	3	1	11	35*
CCOC(=O)CN1C(=O)S/C(=C/c2ccc(N3CCCCC3)o2)C1=O	16	0	51	-39	14
CN(C)CCCN(C(=O)c1ccc([N+](=O)[O-])o1)c1nc2cc3c(cc2s1)OCO3	-11	55*	-1	6	-3
COc1cccc(Nc2ccc(N3CCCCC3)cc2)c1OC	2	0	90*	-1	10
Nc1ccccc1C#CC(=O)c1ccccc1	-5	0	1	44*	-5
O=[N+]([O-])c1cc(Cl)cc(/C=N\Nc2ccccn2)c1O	12	2	1	6	5
COc1ccc(/C=C2\C(=O)N(c3c(Cl)cc(Cl)cc3Cl)N=C2NC(=O)c2cccc([N+](=O)[O-])c2)cc1	84*	2	1	31	-5
O=S(=O)(Cc1ccccc1)Nc1ccccc1	-7	0	2	-6	7
COc1cc(/C=C2/C(=O)CNC2=O)ccc1O	-2	1	1	8	0
COc1cc(CCC(=O)Nc2nnc(-c3cccnc3)s2)cc(OC)c1OC	-1	0	0	10	-2
COc1cc(C(CCN2CCCCC2)c2c(OC)cc(OC)c3c(-c4ccccc4)cc(=O)oc23)cc(OC)c1OC (centres undefined)	2	/	1	7	20
O=C(Nc1cccc(F)c1)C1CCCN(S(=O)(=O)c2cccc3cccnc23)C1 (centres undefined)	1	3	1	-5	-4
CN(C)CCn1c(=N)n(CC(O)c2ccc(Cl)c(Cl)c2)c2ccccc21 (centres undefined)	-4	0	-1	29	23*
O=C1CNC(c2ccccc2)C(c2ccccc2)N1 (centres undefined)	-2	/	0	/	-4
COCCN1CCN(C(=O)C2CCC(=O)N(Cc3ccccc3OC)C2)CC1 (centres undefined)	4	4	1	11	4
